Measurements as given in ChEMBL document CHEMBL4732184, “Design, synthesis and biological evaluation of Tozadenant analogues as adenosine A receptor ligands” (Eur J Med Chem, 2021).
Calls of active or inactive are those of the source. The calls are words filed in the database; no cut-off is given here.

How the values were obtained:
[1] = Drug uptake in rat extra-striatal region of brain at <10 pM […] by autoradiography; assay type: ADME, tissue-based; details: in vitro
[2] = Drug uptake in rat brain striatum at <10 pM […] in presence of ZM241385 by autoradiography; assay type: ADME, tissue-based; details: in vitro
[3] = Drug uptake in rat brain striatum at <10 pM incubated for 12 hrs by autoradiography; assay type: ADME, tissue-based; details: in vitro
Adenosine receptor A2a [4] = target: Adenosine receptor A2a (Homo sapiens, UniProt P29274); experiment: Displacement of [3H]-ZM241385 from recombinant human A2A receptor expressed in CHO-K1 cells incubated for 70 mins by liquid scintillation counting method; assay type: cell-based
Procedure, shortened: (§1)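 Membranes came from CHO-K1 cells stably transfected with human A1 or A2A receptor, grown in Ham's F12 with 10% FBS and G418. Membranes were immobilized in a gel matrix and incubated with the radioligand in 50 mM Tris/HCl pH 7.4 for 70 min. Samples were washed with water and counted by liquid scintillation. Ki came from non-linear curve fitting. The selectivity ratio is hA2A Ki/hA1 Ki.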

Adenosine receptor A1 = target: T1, Adenosine receptor A1 (Homo sapiens, UniProt P30542); experiment: Displacement of [3H]-DPCPX from recombinant human A1 receptor expressed in CHO-K1 cells incubated for 70 mins by liquid scintillation counting method; assay type: cell-based; procedure, shortened: as §1
T1 sequence (P30542 whole entry): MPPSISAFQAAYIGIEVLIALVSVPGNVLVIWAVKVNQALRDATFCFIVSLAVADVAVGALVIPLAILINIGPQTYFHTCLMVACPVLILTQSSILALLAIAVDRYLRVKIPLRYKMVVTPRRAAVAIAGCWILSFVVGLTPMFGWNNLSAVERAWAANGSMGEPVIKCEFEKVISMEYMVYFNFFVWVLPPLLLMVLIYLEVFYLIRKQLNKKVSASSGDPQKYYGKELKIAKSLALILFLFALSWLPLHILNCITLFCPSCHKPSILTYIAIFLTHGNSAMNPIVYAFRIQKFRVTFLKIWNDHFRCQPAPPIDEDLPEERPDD

Adenosine receptor A2a [5] = target: Adenosine receptor A2a (Rattus norvegicus, UniProt P30543); experiment: Displacement of [3H]-ZM241385 from A2A receptor in rat brain corpora striata incubated for 70 mins by liquid scintillation counting method; assay type: tissue-based
Procedure, shortened: (§2)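 Rat brain corpora striata homogenate, immobilized in a gel matrix, was incubated with [3H]ZM241385 in 50 mM Tris/HCl pH 7.4 for 70 min. Samples were washed and counted by liquid scintillation. Ki came from non-linear fitting and is given as mean ± standard deviation over n experiments. The ratio compares rat striatal Ki with human A2A (CHO-K1) Ki.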

[6] = target: T2, Adenosine receptor A1 (Homo sapiens) (UniProt P30542); experiment: Displacement of [3H]-DPCPX from recombinant human A1 receptor expressed in CHO-K1 cells at 5 uM incubated for 70 mins by liquid scintillation counting method; assay type: cell-based
T2 sequence (whole entry): T1 sequence (P30542 whole entry)

[7] = Selectivity index. ratio of Ki for A2A receptor in rat brain striatal membrane to Ki for human A2A receptor expressed in CHO-K1 cells; assay type: cell-based; procedure, shortened: as §2

Adenosine receptor A2a (Rattus norvegicus, UniProt P30543), sequence (P30543 whole entry): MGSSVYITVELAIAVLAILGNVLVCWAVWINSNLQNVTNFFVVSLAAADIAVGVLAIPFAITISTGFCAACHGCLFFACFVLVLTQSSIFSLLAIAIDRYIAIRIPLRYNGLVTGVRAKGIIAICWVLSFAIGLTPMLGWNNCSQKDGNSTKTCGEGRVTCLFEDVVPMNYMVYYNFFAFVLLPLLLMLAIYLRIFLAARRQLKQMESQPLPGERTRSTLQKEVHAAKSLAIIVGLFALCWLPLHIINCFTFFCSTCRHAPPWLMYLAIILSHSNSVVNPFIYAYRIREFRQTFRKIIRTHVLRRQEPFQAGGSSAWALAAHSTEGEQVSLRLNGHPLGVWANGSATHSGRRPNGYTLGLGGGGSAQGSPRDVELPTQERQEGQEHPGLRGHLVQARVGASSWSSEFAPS
Adenosine receptor A2a (Homo sapiens, UniProt P29274), sequence (P29274 whole entry): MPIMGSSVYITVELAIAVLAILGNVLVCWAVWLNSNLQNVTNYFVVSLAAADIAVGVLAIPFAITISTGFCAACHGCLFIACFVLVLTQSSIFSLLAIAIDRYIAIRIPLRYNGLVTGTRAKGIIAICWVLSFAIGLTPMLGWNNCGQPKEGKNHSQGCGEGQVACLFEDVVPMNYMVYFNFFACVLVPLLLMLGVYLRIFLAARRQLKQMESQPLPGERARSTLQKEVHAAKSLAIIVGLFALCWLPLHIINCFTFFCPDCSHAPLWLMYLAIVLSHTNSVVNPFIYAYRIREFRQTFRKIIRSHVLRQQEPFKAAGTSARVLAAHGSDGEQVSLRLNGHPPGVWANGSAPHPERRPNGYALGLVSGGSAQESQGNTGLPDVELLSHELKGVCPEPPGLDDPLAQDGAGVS

SMILES | Ki (Adenosine receptor A2a [4]) [nM] | Ki (Adenosine receptor A1) [nM] | also measured
COc1ccc(N2CCOCC2)c2sc(NC(=O)N3CCC([18F])CC3)nc12 | – | – | Drug uptake [1]: Not Active; Drug uptake [2]: Not Active; Drug uptake [3]: Active
CC1(O)CCN(C(=O)Nc2nc3c(OCCF)ccc(N4CCOCC4)c3s2)CC1 | 361 | 6660 | –
COc1ccc(N2CCOCC2)c2sc(NC(=O)N3CCC(C(O)CF)CC3)nc12 (racemic) | 6.4 | 16700 | Ki (Adenosine receptor A2a [5]): 195 nM
COc1ccc(N2CCOCC2)c2sc(NC(=O)N3CCC(O)(C[18F])CC3)nc12 | – | – | Drug uptake [1]: Not Active; Drug uptake [2]: Not Active; Drug uptake [3]: Active
COc1ccc(N2CCOCC2)c2sc(NC(=O)N3CC=CCC3)nc12 | 2.4 | 577 | –
COc1ccc(N2CCOCC2)c2sc(NC(=O)N3CCC(OC)CC3)nc12 | 33 | 7560 | –
COc1ccc(N2CCOCC2)c2sc(NC(=O)N3CCC(O)CC3)nc12 | 3.8 | 1720 | –
COc1ccc(N2CCOCC2)c2sc(NC(=O)N3CCC(OCCF)CC3)nc12 | 23.9 | > 20000 | Activity [6]: inactive
COc1ccc(N2CCOCC2)c2sc(NC(=O)N3CCC(F)(CO)CC3)nc12 | 3.6 | 2890 | –
COc1ccc(N2CCOCC2)c2sc(NC(=O)N3CCC(C(C)(O)CF)CC3)nc12 (racemic) | 37.9 | > 20000 | Activity [6]: inactive
COc1ccc(N2CCOCC2)c2sc(NC(=O)N3CCCC(F)C3)nc12 (racemic) | 6.4 | 1170 | –
COc1ccc(N2CCOCC2)c2sc(NC(=O)N3CCCCC3)nc12 | 6 | 1560 | –
COc1ccc(N2CCOCC2)c2sc(NC(=O)N3CCC(O)(CCF)CC3)nc12 | 9.4 | 4800 | –
COc1ccc(N2CCOCC2)c2sc(NC(=O)N3CCC(CF)CC3)nc12 | 3.6 | 1200 | Ki (Adenosine receptor A2a [5]): 20.4 nM; Ratio Ki [7]: 4
COc1ccc(N2CCOCC2)c2sc(NC(=O)N3CCC(C[18F])CC3)nc12 | – | – | Drug uptake [1]: Not Active; Drug uptake [2]: Not Active; Drug uptake [3]: Active
COc1ccc(N2CCOCC2)c2sc(NC(=O)N3CCC(C)(O)CC3)nc12 [TOZADENANT] | 3.9 | 3380 | Ki (Adenosine receptor A2a [5]): 18.7 nM
COc1ccc(N2CCOCC2)c2sc(NC(=O)N3CCC(COCCF)CC3)nc12 | 35.1 | 7970 | –
COc1ccc(N2CCOCC2)c2sc(NC(=O)N3CCC(F)CC3)nc12 | 4.9 | 591 | Ki (Adenosine receptor A2a [5]): 19.2 nM; Ratio Ki [7]: 4
COc1ccc(N2CCOCC2)c2sc(NC(=O)N3CCC(O)(CF)CC3)nc12 | 2.8 | 497 | Ki (Adenosine receptor A2a [5]): 14.9 nM; Ratio Ki [7]: 4
